# A selection: hits, their analogues and other compounds. The true share with any hit is near 2.7%.
# NTR1 ag – activates human neurotensin receptor 1 | NTR1-U2OS beta-arrestin-GFP spot imaging, agonist mode | activation, % at 20 µM | 330,000 compounds, 0.17% hits | AID 493036;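 active = activation at or above 40% of the spot to cytoplasm intensity ratio, with at least 20 cells analyzed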
# MC4R barr agon – human MC4R agonism via beta-arrestin; 360,000 compounds, 0.98% hits; P32245; activation, % at 8.9 µM; AID 540308; U2OS MC4R beta-arrestin complementation, luminescence; percent of melanotan II response, DMSO zero;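 active = activation above a per-plate cutoff, the mean activation of sample wells on that plate plus 3 SD, cut at about 8% in these data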
# MC4R antagonist – blocks human MC4R cAMP signaling; P32245; MC4R-expressing cells, MTII-stimulated cAMP, LANCE TR-FRET; inhibition, % at 6.5 µM; 360,000 compounds, 0.48% hits; AID 540295;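 active = inhibition above its plate's cutoff, the mean of tested wells on that plate plus 3 SD, cut at about 29% in these data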
#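 Assay system: human MC4R-expressing U2OS cells; reagent: Melanotan II stimulation of cells; dosing: 6.5 µM single dose; timing: compound 30 min, challenge 1 h, detection 1 h; signal: TR-FRET cAMP assay; replicates: one well per compound, no replicates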
# HTR2A ag – agonists of mouse serotonin 5-HT2A receptor (HTR2A). P35363. CHO-K1 mHTR2A beta-arrestin complementation, luminescence; percent of 30 µM serotonin response. activation, % at 7.6 µM. 360,000 compounds, 0.66% hits;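 active = activation above a run cutoff, the mean activation of all tested compounds plus 3 SD, cut at about 14% in these data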
# PREPL inh – inhibits the human prolyl oligopeptidase-like enzyme. Q4J6C6. recombinant PREPL, fluorescence polarization activity-based probe. inhibition, % at 5.96 µM. 320,000 compounds, 0.68% hits; in the data active = inhibition above about 43%
# Target sequence (Q4J6C6 whole entry, looked up): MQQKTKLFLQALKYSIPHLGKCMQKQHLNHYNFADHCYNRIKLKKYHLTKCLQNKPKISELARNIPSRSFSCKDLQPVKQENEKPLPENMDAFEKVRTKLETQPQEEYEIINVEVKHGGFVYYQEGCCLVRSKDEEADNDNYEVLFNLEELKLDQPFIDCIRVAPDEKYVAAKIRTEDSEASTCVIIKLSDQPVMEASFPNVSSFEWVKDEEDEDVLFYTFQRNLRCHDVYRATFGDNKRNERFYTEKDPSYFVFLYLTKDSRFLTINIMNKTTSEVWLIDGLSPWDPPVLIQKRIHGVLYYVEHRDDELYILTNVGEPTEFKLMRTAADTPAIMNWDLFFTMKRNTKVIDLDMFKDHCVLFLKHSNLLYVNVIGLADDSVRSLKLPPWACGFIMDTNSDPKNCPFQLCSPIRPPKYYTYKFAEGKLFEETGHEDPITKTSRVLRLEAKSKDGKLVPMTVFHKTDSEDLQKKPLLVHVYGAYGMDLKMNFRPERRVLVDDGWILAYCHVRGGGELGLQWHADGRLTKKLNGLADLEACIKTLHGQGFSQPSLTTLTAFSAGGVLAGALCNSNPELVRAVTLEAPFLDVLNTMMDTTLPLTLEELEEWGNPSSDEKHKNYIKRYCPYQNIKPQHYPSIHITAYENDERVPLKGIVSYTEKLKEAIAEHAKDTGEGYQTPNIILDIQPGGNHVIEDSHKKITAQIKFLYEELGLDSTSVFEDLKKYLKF
# Hep lipid drop – hepatic lipid droplet formation modulation. AML12 mouse hepatocytes, oleate lipid droplets, BODIPY imaging. inhibition, % at 6.5 µM. 240,000 compounds, 0.4% hits. AID 1656;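 active = lipid droplet intensity inhibited by at least 50%, with more than 500 cells counted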
#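 Assay system: AML12 mouse liver cells | Compound dosing: One dose, 6.5 µM compound | Read-out basis: Droplet intensity reduction, % inhibition | Measured by: Fluorescence imaging, 20x objective, two fields per well | Schedule: Overnight treatment with compound plus oleate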
# NTR1 ag conf – confirmation of agonists of human NTR1; shares compounds with NTR1 ag; NTR1-U2OS beta-arrestin-GFP translocation imaging; activation, % at 20 µM; 480 compounds, 38% hits;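 active = mean activation at 20 µM of at least 40%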
# A number is an active result; i = inactive; nt = no result given.
SMILES,NTR1 ag,MC4R barr agon,MC4R antagonist,HTR2A ag,PREPL inh,Hep lipid drop,NTR1 ag conf
O=C1Nc2ccc(Br)cc2/C1=C/C1CC=CCC1 (configuration not stated),42,i,i,i,i,i,i
CCOc1ccc(-c2[nH]ncc2-c2ccc(Cl)cc2)c(O)c1,55,i,i,i,i,i,i
COC(=O)c1ccc2c(=O)n(CCCCCC(=O)N3CCN(c4ccccc4)CC3)c(=O)[nH]c2c1,47,i,i,i,i,i,64
COc1ccc(C(=O)Cn2c(NCCCO)nc3ccccc32)cc1,nt,i,i,i,nt,nt,nt
CCc1nc2ccc(C(=O)NCc3ccc(OC)cc3)cn2c1N(CC)CCN(C)C,nt,i,i,i,nt,nt,nt
CCc1[nH]c(C(=O)O)c(C)c1C(=O)OC,i,i,i,i,i,i,nt
CCOC(=O)c1c(C)[nH]c(C)c1C(=O)COC(=O)[C@@H](NC(=O)c1ccco1)C(C)C,i,i,i,i,i,nt,nt
O=c1c2ccccc2nnn1COc1ccc(Cl)cc1Br,i,i,i,i,i,i,nt
CC(O)C(NS(=O)(=O)c1ccc(Cl)cc1)C(=O)OCCOc1ccc(F)cc1 (configuration not stated),nt,i,i,i,nt,nt,nt
CC1(C)Cc2c(cnn2-c2ccc(F)cc2)C(NC(=O)CN2CCCCC2=O)C1 (configuration not stated),i,i,i,i,i,i,nt
COc1cccc2c1C1COC3C4CC(C(=O)O)C(C(C2)N13)N4C (configuration not stated),nt,i,i,i,nt,nt,nt
NS(=O)(=O)c1ccc(N2N=C(c3ccc(Br)cc3)CC2c2ccc(F)cc2)cc1 (configuration not stated),42,i,i,i,i,i,42
Cc1cccc(C(=O)NCC(=O)OCC(=O)NCCNC(=O)COC(=O)CNC(=O)c2cccc(C)c2)c1,i,i,i,i,i,nt,nt
Cn1c(N)c(C(=O)COC(=O)c2cc(-c3ccccc3)nc3ccccc23)c(=O)n(Cc2ccccc2)c1=O,i,i,i,i,i,i,nt
COc1cc2c3nnc(-c4ccccc4)c-3cn(Cc3ccccc3F)c2cc1OC,115,nt,nt,nt,i,i,90
O=C(Cc1n[nH]c(=O)c2ccccc12)OCC(=O)c1ccccc1,i,i,i,i,i,nt,nt
CCN(C(=O)c1ccc2c(Cl)c3c(nc2c1)CCC3)c1ccc(C)c(C)c1,45,i,i,i,i,i,i
C=C(C)COc1ccc(-c2[nH]ncc2-c2ccc(Br)cc2)c(O)c1,41,i,i,i,i,i,i
O=C1Nc2cc(C(=O)NCCCN3CCOCC3)ccc2S/C1=C/c1cccc(Cl)c1,44,i,i,i,i,i,i
COC(=O)C(=Cc1ccc(OCc2ccc([N+](=O)[O-])cc2)c(OC)c1)C(=O)OC,45,i,i,i,i,i,75
O=C(Nc1ccc(Cl)c(Cl)c1)Nc1nc(-c2ccccc2)cs1,47,i,i,i,i,i,i
COc1ccc(-c2nc(CS(=O)CC(=O)N3CCN(C)CC3)c(C)o2)cc1 (configuration not stated),i,i,i,i,i,i,nt
CCOC(=O)c1sc(C)c2c1NC(C)(c1cccs1)NC2=O (configuration not stated),i,i,i,i,i,i,nt
CC(=O)N1c2ccc(F)c(F)c2C[C@H]1C,i,i,i,i,i,nt,nt
O=C(CNC(=O)C12CC3CC(CC(C3)C1)C2)NCc1ccccc1,i,i,i,i,i,nt,nt
SMILES,NTR1 ag,MC4R barr agon,MC4R antagonist,HTR2A ag,PREPL inh,Hep lipid drop,NTR1 ag conf
CCC(C)(C)NC(=O)C(c1ccccc1Cl)N(Cc1cccnc1)C(=O)CCC(=O)Nc1cc(C)on1 (configuration not stated),i,i,i,i,i,i,nt
COc1ccc(Cn2c(C3CCCCC3)nc3c(c(=O)c4ccccc4n3C)c2=O)cc1,43,nt,nt,nt,i,i,i
CCOc1ccc(C2CC(c3ccccc3C)n3nc(N)nc3N2)cc1 (configuration not stated),i,i,i,i,i,i,nt
COc1ccc(Cc2nnc(Nc3ccc4c(c3)OCCO4)[nH]c2=O)cc1,i,i,i,i,i,i,nt
OC(CNCCc1ccc(Cl)cc1)COc1cc(Cl)ccc1Cl (configuration not stated),41,30,i,i,i,nt,i
C[C@H]1CN([C@@H](C)CO)C(=O)c2cc(NC(=O)NC3CCCCC3)ccc2O[C@H]1CN(C)C(=O)Nc1ccc(C(F)(F)F)cc1,i,i,i,i,i,nt,nt
O=C1CCc2cc(S(=O)(=O)Nc3ccccc3F)ccc2N1,i,i,i,i,i,nt,nt
COc1ccc(Nc2nc(N)c([N+](=O)[O-])c(NC3CCCCC3)n2)cc1,46,i,i,i,i,i,i
O=[N+]([O-])c1cc(C(F)(F)F)ccc1NCCNC(=S)Nc1ccc(Cl)cc1,41,i,i,i,i,nt,i
O=C(NC(c1ccc(Cl)cc1)c1ccsc1)C1CCN(Cc2cccc(Cl)c2)CC1 (configuration not stated),nt,i,i,i,nt,nt,nt
Cc1cc2c3c(c1)C(C)(c1ccccc1)CC(C)(C)N3C(=O)C21C(C#N)=C(N)OC2=C1C(=O)CC(C)(C)C2 (configuration not stated),40,i,i,i,i,i,42
CC(C)N(Cc1nccn1C)C(=O)c1ccc2oc(Cc3ccccc3)nc2c1,i,i,i,i,nt,i,nt
CO/N=C(\c1nonc1N)N1CCN(c2ccc(Cl)cc2[N+](=O)[O-])CC1,58,i,i,i,i,nt,i
CC1(C)CC(=O)C(=Cc2cn(-c3ccccc3)nc2-c2ccccc2)C(=O)C1,71,i,i,i,i,nt,65
Cn1c(N)c(C(=O)COC(=O)c2cc(C3CC3)nc3ccccc23)c(=O)n(Cc2ccccc2)c1=O,40,i,i,i,i,i,i
O=C1CCc2cc(S(=O)(=O)NCc3ccccc3)cc3c2N1CC3,i,i,i,i,i,nt,nt
CCOC(=O)c1c(NC(C)=O)sc2c(OCC(O)CN(CC)CC)c(Br)ccc12 (configuration not stated),53,i,i,i,i,i,47
CC(NCC(O)COCCC12CC3CC(CC(C3)C1)C2)c1ccccc1 (configuration not stated),46,i,i,i,i,i,69
CN1c2ccccc2N(C)C1(C)c1ccccc1,nt,i,i,i,i,i,nt
Cc1ccccc1CNc1ccc(C(CC(N)=O)NC(=O)c2ccccc2)cc1[N+](=O)[O-] (configuration not stated),i,i,i,i,i,i,nt
Cc1cccc(NS(=O)(=O)c2ccc(C)c(C(=O)NCC(c3cccs3)N3CCOCC3)c2)c1 (configuration not stated),nt,i,i,i,nt,nt,nt

# Screening results (PubChem BioAssay)
